Data set [1] is described as follows: Toxicity against human HepG2A16 cells assessed as cell death at 450 ug/ml by MTT method. It is filed as cell-based.
The test system of another data set is Plasmodium falciparum. Kind of data set: Antiplasmodial activity growth inhibition of chloroquine-resistant Plasmodium falciparum BHz 26/86 after 72 hrs. Format: functional, organism-based. Particulars: BHz 26/86, 72 h. The gist of the method:
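Chloroquine-resistant Amazon isolate in continuous culture on human AB+ or A+ erythrocytes, RPMI 1640 + 10% human serum. Sorbitol-synchronized trophozoites at 1–2% parasitemia, 2.5% hematocrit. Compounds in 0.02% Tween 20, tested at 0.02 to 20 μM, 37°C. Growth inhibition versus drug-free control from blinded smear reading. IC50/IC90 by linear interpolation. Triplicate, three repeats.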

pIC50: −log10 of the molar value.

One may read the pIC50 as −log10 of the IC50, conventionally taken in molar units. Read a high pIC50 as a low IC50. What is called IC90 is the point of the concentration-response curve where the effect stands at 90%. Take `COc1cc2c(cc1OC)[C@@H](c1ccc3c(c1)OCO3)[C@H](C)[C@H](C)C2=O`: in data set [1], the Activity was determined as 30%. In the data set on Plasmodium falciparum, the pIC50 is less than 3.85 and the concentration for an effect of 90% (IC90) is greater than 140000 nM.

As to `COc1cc2c(cc1OC)[C@@H](c1ccc3c(c1)OCO3)[C@@H](C)[C@H](C)C2=O`, the Activity in data set [1] was found to be 30%. In the data set with Plasmodium falciparum, this molecule gave a pIC50 of 6.59 and an IC90 of 3350 nM.

As for `COc1ccc([C@@H]2c3cc(OC)c(OC)cc3C(=O)[C@@H](C)[C@@H]2C)cc1OC`, in data set [1], the Activity is on record as 30%. In the data set on Plasmodium falciparum, the pIC50 is 6.49 and the 90% effect level (IC90) was put at 4600 nM.

On to `COc1ccc([C@@H]2c3cc(OC)c(OC)cc3C(=O)[C@H](C)[C@H]2C)cc1OC`, for which, in data set [1], the Activity stood at 30%. Also, in the data set with Plasmodium falciparum, the pIC50 was 6.70 and the concentration for an effect of 90% (IC90) was 3000 nM.

As to `COc1ccc([C@@H]2c3cc(OC)c(OC)cc3C(=O)[C@@H](C)[C@H]2C)cc1OC`, the Activity in data set [1] was determined as 30%. Also, in the data set with Plasmodium falciparum, the pIC50 is 6.20 and the 90% effect level (IC90) was put at 2610 nM.

For the molecule `COc1ccc([C@@H]2c3cc4c(cc3C(=O)[C@@H](C)[C@H]2C)OCO4)cc1OC`, the Activity in data set [1] is 30%. In the data set with Plasmodium falciparum, this molecule had a pIC50 of 5.10 and an IC90 of 19700 nM.

On to `CCN(CC)CCCC(C)Nc1ccnc2cc(Cl)ccc12` (centres undefined) [CHLOROQUINE], for which the IC90 in the data set on Plasmodium falciparum came to 700 nM.

The record behind these values is ChEMBL document CHEMBL1150789, “Antiplasmodial activity of aryltetralone lignans from Holostylis reniformis” (Antimicrob Agents Chemother, 2007).
